Most compounds without a hit are left out; they make up all but 10% or so of the library.
WT yeast gro inh = growth inhibition of WT strain, primary screen, mitochondrial fusion inhibitor project, WT and mutant strains, chemical genetic; inhibition, % at 10 µM; actives 2.1% (n = 190,000); mitochondrial fusion phenotypic screen; AID 1362, 2008; in the data active = inhibition above about 58%; tested in S. cerevisiae
PMI act = activators of human PMI, primary screen, biochemical, fluorescence intensity, near-Km mannose 6-phosphate; actives 0.005% (n = 190,000); purified human PMI, coupled resazurin fluorescence, 20 min; hits give high values; 1 = vehicle control, 0 substrate-free wells; activation factor at 20 µM;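 active = activation factor of 2 or more at 20 µM, relative to plate controls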
Target sequence (P34949 whole entry, looked up): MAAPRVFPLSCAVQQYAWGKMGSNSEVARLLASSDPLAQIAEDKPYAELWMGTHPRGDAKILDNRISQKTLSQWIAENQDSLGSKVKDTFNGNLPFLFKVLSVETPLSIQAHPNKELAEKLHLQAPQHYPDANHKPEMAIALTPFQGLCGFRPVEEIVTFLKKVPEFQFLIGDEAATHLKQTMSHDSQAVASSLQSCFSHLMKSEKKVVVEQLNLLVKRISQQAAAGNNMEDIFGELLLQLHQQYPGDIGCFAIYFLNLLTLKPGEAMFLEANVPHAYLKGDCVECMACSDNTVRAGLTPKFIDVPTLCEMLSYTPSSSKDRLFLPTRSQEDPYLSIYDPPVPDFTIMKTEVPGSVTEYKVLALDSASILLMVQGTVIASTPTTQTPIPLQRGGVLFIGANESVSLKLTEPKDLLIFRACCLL
L major viab = Leishmania major promastigote growth inhibition, primary screen. AID 1063, 2008. Leishmania major promastigotes, resazurin fluorescence viability. actives 9% (n = 200,000). inhibition, % at 10 µM; in the data active = inhibition above about 50%;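 note: promastigotes grown with compound for 44 hours at 28 °C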
PMI act satM6P = human PMI activators, high substrate, primary screen, biochemical, fluorescence intensity, near-saturating mannose 6-phosphate; Mannose-6-phosphate isomerase (Homo sapiens), P34949; coupled PMI enzyme assay, resazurin fluorescence, 20 min; hits give high values; 1 = untreated enzyme, 0 = substrate-free blank; activation factor at 20 µM; actives 0.34% (n = 190,000);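 active = activation factor of 2 or more at 20 µM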
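Test system: Human PMI in coupled enzyme assay | Input: 15 ng/mL PMI | Medium: HEPES-buffered pH 7.4 with magnesium and detergent | Compound: One concentration, 20 µM, in 1% DMSO | Incubation: Enzyme reaction with compound 20 min at room temperature | Detection: Diaphorase-driven resazurin-to-resorufin fluorescence, excitation 544, emission 590 nm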
Diaph act CS = compounds boosting diaphorase resazurin reduction – biochemical, uHTS, resorufin fluorescence, counter-screen for diaphorase-coupled primary assays, primary screen | activation factor at 20 µM | Diaphorase/resazurin coupled assay, 16 min; hits give high values; 1 = vehicle wells, 0 = NADH-free wells | actives 0.005% (n = 190,000);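 active = diaphorase activity raised at least twofold by the compound at 20 µM; inactive = activation factor below 2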
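Material: purified diaphorase enzyme from Clostridium kluyveri / Medium: HEPES pH 7.4 buffer with MgCl2 and Tween 20 / Schedule: enzyme reaction of 16 min at room temperature / Measured by: resorufin fluorescence, excitation 544 nm, emission 590 nm / Evaluation: rise in resorufin formation, marking diaphorase activation or chemical reduction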
Numbers without * were called inactive; x = no result given.

SMILES | WT yeast gro inh | PMI act | L major viab | PMI act satM6P | Diaph act CS
Cc1cc(C)c(C(N)=O)c(Nc2cccc3ccccc23)n1 | 62.4* | 0.4 | -5.2 | 0.4 | 0.1
C=CCn1c(COc2ccc3c(c2)CCCC3)nnc1SCC(=O)Nc1cccc(SC)c1 | 39.2 | 0.8 | 0.0 | 0.9 | 0.9
O=C1N=C(N2CCOCC2)S/C1=C1\C(=O)N(Cc2ccccc2)c2ccc(Br)cc21 | x | 1 | x | 1 | 0.8
CCOc1ccc(NC(=S)N(Cc2ccc(Cl)cc2)Cc2ccco2)cc1 | -5.3 | 1 | 34.5 | 1 | 0.8
Cc1ccc(C)[n+](CC(=O)c2ccc(-c3ccccc3)cc2)c1 | -3.9 | 1.1 | 70.0* | 1 | 1.1
COC(=O)c1ccc(NC2c3ncccc3C(=O)N2Cc2cccs2)cc1 (stereo not given) | -8.9 | 0.9 | -0.3 | 0.9 | 0.8
COc1ccc(N(C(C)=O)S(=O)(=O)c2cc(OC)ccc2OC)cc1 | -8.3 | 1 | -0.4 | 1 | 0.9
COc1cc(NS(=O)(=O)c2ccc(Nc3nc(-c4ccccc4)cs3)cc2)nc(OC)n1 | -52.6 | 0.9 | 10.7 | 1 | 0.9
Cc1ccc(C)c(NC(=O)Cn2cnc3c(oc4ccccc43)c2=O)c1 | -10.8 | 1 | -13.2 | 1.1 | 1
O=C(NCc1ccc2c(c1)OCO2)c1cccnc1Cl | -4.9 | 0.9 | -2.9 | 0.9 | 0.9
COc1ccc(C(=O)/C=C/c2ccc(O)cc2)cc1 | 3.5 | 0.9 | 10.7 | 0.9 | 0.7
CCOC(=O)C1=C(C)Nc2ccccc2N=C1NC(=O)/C=C/c1ccc(OC)cc1OC | 0.8 | 0.8 | 80.1* | 0.9 | 0.7
COc1cccc(CN2CCSCC2)c1 | -10.7 | 0.9 | 13.5 | 1 | 0.8
COc1cc(OC)c(NC(=O)c2c(-c3ccccc3)noc2C)cc1Cl | -4.6 | 1 | 93.6* | 1 | 1
N#CCCN/N=C(/Cc1nc2ccccc2[nH]1)c1ccc(Cl)cc1 | 15.3 | 0.9 | 33.0 | 1 | 0.9
CCOC(=O)c1cc2c(=O)n3ccccc3nc2n(CCCOC)c1=NC(=O)c1cccnc1 | 11.3 | 1.7 | 15.9 | 2* | 1
CCOC(=O)c1ccc(NC(=S)N(Cc2cccnc2)Cc2ccco2)cc1 | -37.2 | 1.1 | 100.2* | 1.2 | 1.1
O=C1c2ccccc2NC(c2ccc3c(c2)OCO3)N1O (stereo not given) | -3.5 | 1.2 | -10.4 | 1.3 | 1
CN(C)C(=O)c1c(C(F)(F)F)nn(C)c1Cl | -27.1 | 1.2 | 0.1 | 1.1 | 1.1
CCN1/C(=C/C=C/c2oc3ccc(-c4ccccc4)cc3[n+]2CC)Oc2ccc(-c3ccccc3)cc21 | 87.3 | 1.1 | 100.4* | 1.3 | 1.7
COc1cccc(/C=C/C(=O)OCC(=O)Nc2cccc(S(=O)(=O)N3CCOCC3)c2)c1OC | -16.4 | 0.9 | -4.6 | 0.9 | 0.8
O=C(CSC1=NCCN1)NC(c1ccccc1)c1ccccc1 | 6.4 | 1 | 93.6* | 0.9 | 1
O=C(c1nnsc1S(=O)(=O)c1ccc(Cl)cc1)N1CCOCC1 | 8.3 | 0.7 | 100.0* | 1 | 1.1
Cc1ccc(-n2ncc(Br)c(Br)c2=O)cc1 | 46.2 | 1 | 100.2* | 1 | 0.9
C=CCn1c(=O)/c(=C2/Sc3ccccc3N2CC)s/c1=C1/C(=O)NN=C1C | -6.7 | x | 96.9* | x | x
SMILES | WT yeast gro inh | PMI act | L major viab | PMI act satM6P | Diaph act CS
O=C(O)C1CC=CCC1C(=O)NC1CCCCC1 (stereo not given) | -14.1 | x | -1.7 | x | x
Cc1ccc2c(c1)nnn2C1CCN(CC(=O)Nc2ccccc2N2CCOCC2)CC1 | 22.2 | 0.9 | 58.9* | 0.9 | 0.7
COc1cc(CN2CCN(Cc3ccc(SC)cc3)CC2)cc(OC)c1O | -6.2 | 0.6 | 88.4* | 0.4 | 0.6
COc1cccc(OCCOCCOc2ccc(C)cc2[N+](=O)[O-])c1 | 18.4 | 1 | 3.0 | 1 | 0.8
CCCCC(=O)Nc1ccc(C(=O)NNC(=S)NC(=O)c2ccco2)cc1 | -24.8 | 1.1 | 6.3 | 1.2 | 0.8
CSc1nc2nccc(-c3ccc(Cl)cc3)n2n1 | -8.6 | 0.9 | 0.6 | 1 | 0.9
COc1ccc(/C(N)=N/OC(=O)CCCc2ccccc2)cc1OC | -6.2 | 0.8 | -8.6 | 0.8 | 0.8
COCCCNC(=O)c1c(N)n(-c2ccc(S(N)(=O)=O)cc2)c2nc3ccccc3nc12 | -3.2 | 0.9 | -3.3 | 0.6 | 0.8
COc1cccc(-c2nn(-c3ccccc3)cc2C(=O)O)c1 | 8.6 | 1.1 | -4.6 | 1 | 0.9
Cc1ccc(N2CCN(/N=C/c3c(C)nn(-c4ccccc4)c3Cl)CC2)cc1 | -17.1 | 1 | 89.3* | 0.9 | 0.9
C=CCNCCCOc1ccc(C)cc1Br | 16.5 | 1 | 93.5* | 1 | 0.9
COc1ccc(/C=C\C(=O)c2c(O)ccc3c(C)cc(=O)oc23)cc1OC | 9.0 | 0.9 | 100.2* | 0.9 | 0.9
O=C(COC(=O)CCC(NC(=O)OCc1ccccc1)C(=O)OCC(=O)Nc1ccccc1)Nc1ccccc1 (stereo not given) | -31.2 | 0.8 | -3.8 | 0.9 | 0.9
Cc1cc(NCCCN2CCOCC2)n2ncc(-c3ccc(Cl)cc3)c2n1 | 29.5 | 0.9 | 99.0* | 0.9 | 0.9
CCN(CC)CCNC(=O)c1ccc2c(=O)n(C3CCCC3)c(=S)[nH]c2c1 | 4.0 | 1 | 85.2* | 1 | 1
CCOC(=O)C1CCN(CCC(=O)Nc2ccc(C)c(C)c2)CC1 | -10.6 | 1 | 88.1* | 1 | 1
CC1=NOC(=O)/C1=C\c1ccc(-c2ccc(Cl)c(C(=O)O)c2)o1 | -34.9 | 0.3 | -4.8 | 0.3 | 0.7
NC(=O)c1nsc(C(=O)N(c2ccccc2)C(C(=O)NCC2CCCO2)c2cccs2)c1N (stereo not given) | -8.6 | 0.9 | 72.9* | 1 | 1
Cc1cccn2c(=O)c3cc(C(=O)N(C)C)n(C)c3nc12 | 5.9 | 1.1 | 87.4* | 1.1 | 0.9
COc1ccc2nc(N3CCCC(C(=O)NCCCN4CCN(C)CC4)C3)sc2c1 (stereo not given) | 11.2 | 1 | 63.8* | 1 | 1
O=C1Nc2cc(S(=O)(=O)N3CCCC3)ccc2N2CCCC12 (stereo not given) | -2.3 | 1.3 | -3.8 | 2* | 1
Cc1cc(C(=O)CSc2n[nH]c(N)n2)c(C)n1-c1ccc2c(c1)OCO2 | -13.7 | 0.9 | 59.9* | 0.9 | 0.9

Compound activity from PubChem BioAssay.
